Assay results as given in ChEMBL document CHEMBL1667759, “Molecular modeling study and synthesis of quinazolinone-arylpiperazine derivatives as α1-adrenoreceptor antagonists” (Eur J Med Chem, 2011).
Structures can show the parent of a compound that is named as a salt.

Tests used:
Assay type in all cases: functional
Felis catus [1] = assay: Hypotensive activity in normotensive cat assessed as reduction in systolic blood pressure at 500 mg/kg, iv; details: Artery
Method in brief: (§1)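 Male cats (2e3 kg), acclimatized 7 days at 22 °C with 12 h light/dark cycle; groups of six. Single 500 mg/kg dose injected via femoral vein, flushed with 1 mL saline. Systolic and diastolic pressure recorded with mercury manometer on smoked kymograph; mean ± SD and % change versus control, significance by one-way ANOVA at P < 0.05. Experiments run 8–10 a.m.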

Rattus norvegicus = species: Rattus norvegicus; assay: Vasodilatory activity in Wistar rat aortic rings without endothelium assessed as reduction in norepinephrine hydrochloride-induced vasoconstriction; details: Wister, Aorta
Method in brief: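 Thoracic aortic rings from male Wister rats (250e350 g), killed by cervical dislocation and bleeding after light ether anaesthesia. Contraction to norepinephrine hydrochloride (10^-6 M) measured before and after increasing compound concentrations; compounds dissolved in DMSO (0.01 M stock), with DMSO-alone controls. IC50 = concentration giving 50% reduction of maximal NE contracture, derived by best-fit line.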

Felis catus [2] = assay: Hypotensive activity in normotensive cat assessed as reduction in diastolic blood pressure at 500 mg/kg, iv; details: Artery; method in brief: as §1

Row | Compound | inhibition in vivo at 500 mg/kg (Felis catus [1]) [%] | IC50 (Rattus norvegicus) [µM] | inhibition in vivo at 500 mg/kg (Felis catus [2]) [%]
1 | CCOC(=O)c1nc2cc(OC)c(OC)cc2c(=O)n1NC(=O)CCN1CCN(c2ccccc2OC)CC1 | 12.4 | 400 | 13.9
2 | COc1ccccc1N1CCN(Cc2nc3ccccc3c(=O)[nH]2)CC1 | 23.7 | 303 | 21.7
3 | COc1cc2nc(C)n(NC(=O)CCN3CCN(C(=O)c4ccco4)CC3)c(=O)c2cc1OC | 9.38 |  | 11.1
4 | COc1cc2nc(C)n(NC(=O)CN3CCN(c4ccccc4OC)CC3)c(=O)c2cc1OC | 3.13 |  | 2.78
5 | COc1cc2nc(C)n(NC(=O)CCN3CCN(c4ccccc4)CC3)c(=O)c2cc1OC | 15.6 |  | 13.9
6 | COc1cc2nc(N3CCN(C(=O)c4ccco4)CC3)nc(N)c2cc1OC [PRAZOSIN HYDROCHLORIDE] | 29 | 487 | 29
7 | COc1cc2nc(C)n(NC(=O)CCN3CCN(c4ccccc4OC)CC3)c(=O)c2cc1OC | 42.2 | 201 | 40
8 | CCOC(=O)c1nc2cc(OC)c(OC)cc2c(=O)n1NC(=O)CN1CCN(c2ccccc2OC)CC1 | 2.22 |  | 4.02
9 | COc1cc2nc(C)n(NC(=O)CCN3CCN(c4ccc([N+](=O)[O-])cc4)CC3)c(=O)c2cc1OC | 5 |  | 6.82
10 | COc1ccccc1N1CCN(CC(=O)Nn2c(C)nc3ccccc3c2=O)CC1 | 0 |  | 0
